Assay outcomes deposited in PubChem by several laboratories.
Compounds with a hit are over-represented: about 3.8% of the library has one in this group of screens.
NS3 helicase inh = HCV NS3 helicase inhibition; NS3 helicase DNA unwinding, Cy5 molecular beacon fluorescence; inhibition, % at 10.9 µM; 290,000 compounds, 0.56% hits; AID 1800;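 active = inhibition above the mean of all tested compounds plus 3 SD, set per campaign, cut at about 35% in these data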;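 note: 0% = DMSO wells and 100% = thioflavine S control wells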
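test system = hepatitis C virus NS3 helicase domain fragment enzyme | reagent = annealed dual-labelled DNA beacon duplex, ATP-started | times = 1 h at 25 °C | detection = Cy5 fluorescence, 0 and 60 min reads | read-out basis = percent inhibition from t60/t0 fluorescence ratio | control set = DMSO and thioflavine S | replication = one well per compound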
HSP90 inh = HSP90 refolding inhibition in rabbit reticulocyte lysate | luciferase refolding luminescence, 3 h | inhibition, % at 5.6 µM | 290,000 compounds, 0.91% hits | AID 1789;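 active = inhibition above the screen-wide mean plus 3 SD, computed separately per campaign, cut at about 16% in these data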;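 note: 0% = DMSO wells and 100% = 60 µM geldanamycin wells; inhibitors lower the luminescence because luciferase stays unfolded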
HSF1 activator = increases HSF-1 driven luciferase reporter signal; NIH3T3-HGL HSF-1 luciferase reporter, MG132, 8 h; 100% = twice DMSO control signal; activation, % at 9 µM; 300,000 compounds, 1.7% hits;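 active = mean replicate activation of at least 50% with a set share of replicates each reaching 50%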;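 note: 0% = median of the neutral control wells and 100% = twice that signal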
HSF1 inhib = HSF1 inhibition; activity change, negative = inhibition, % at 7.5 µM (by protocol); 300,000 compounds, 0.77% hits; NIH3T3-HGL HSE-luciferase, MG132-induced, luminescence 8 h; active compounds read low;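 active = more than half of replicate wells show activity change below -50%, luminescence cut by over half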;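 note: luciferase reports HSF-1 transcriptional activity via heat shock element; 0% = median of DMSO wells and -100% = zero luminescence signal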
Hep lipid drop = modulators of hepatic lipid droplet formation; AML12 mouse hepatocytes, oleate lipid droplets, BODIPY imaging; inhibition, % at 6.5 µM; 240,000 compounds, 0.4% hits; AID 1656;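 active = lipid droplet intensity inhibited by at least 50%, with more than 500 cells counted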
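material = mouse AML12 hepatocyte cell line, fixed after treatment | also added = 100 µM oleic acid challenge | doses = compound at 6.5 µM only | schedule = overnight exposure | technique = Image-based BODIPY and DAPI two-channel analysis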
Active calls of the source: *; ? = inconclusive; / = no result given.

SMILES	NS3 helicase inh	HSP90 inh	HSF1 activator	HSF1 inhib	Hep lipid drop
CCC(=O)c1cn(CC(=O)Nc2ccc(C)cc2C)c2ccccc12	-14	-3	6	-4	33
COc1cc(/C=C(\C#N)C(=O)Nc2cccc(C(=O)O)c2)ccc1OCc1ccc(F)cc1	-10	1	77*	51	-1
O=c1[nH]c(/C=C/c2ccccc2OC(F)F)nc2c1cnn2-c1ccccc1	4	3	19	19	24
Cc1noc(NS(=O)(=O)c2ccc(NC(=O)CS(=O)(=O)c3ccccc3)cc2)c1C	0	0	1	-5	-1
COc1ccc(C2Nc3ccccc3C(=O)N2Cc2ccco2)cc1COc1ccccc1F (stereo not drawn)	4	4	76*	36	-17
CCCc1cc(=O)[nH]c2nnc(SCC(=O)NC3CCCC3)n12	/	/	-7	2	/
COC(=O)c1ccc(COc2ccccc2/C=N/NC(=O)c2cccnc2)cc1	-10	3	22	13	4
COc1ccc(-c2cn3cc(C(F)(F)F)cc(Cl)c3n2)cc1	0	-4	17	9	12
CCc1c(C(=O)N/N=C/c2ccc(OCc3ccc(F)cc3)c(OC)c2)nnn1-c1nonc1N	-29	6	57*	34	4
O=C(NC(=S)N1CCc2ccccc21)c1ccccc1Br	-4	2	57*	44	-15
CN(C)c1ccc(C(=O)/C=C/c2cccnc2)cc1	-7	-3	52*	22	-1
CC1(C)CC(=O)c2cnc(N3CCc4ccccc4C3)nc2C1	-2	-3	55*	42	/
Cc1nc(-c2ccc([N+](=O)[O-])cc2)nc2[nH]ccc(=O)c12	-10	-2	33	20	-25
COc1cccc(Oc2nc(N)ncc2[N+](=O)[O-])c1	-6	-3	-7	-4	-16
O=C(c1ccco1)N1CCN(C(=O)c2ccc(COc3ccc4c(c3)CCC4)o2)CC1	-8	3	16	12	/
Cn1cc(/C=N/Nc2ccccc2)c2ccccc21	6	3	14	5	-13
COc1cccc(N2CCN(CC(=O)NC3=Nc4ccccc4N=C(C)C3c3ccccc3)CC2)c1 (stereo not drawn)	-1	4	6	4	-22
O=C(CSc1nnc(-c2ccccc2O)o1)N1CCCCC1	-1	2	-2	8	/
Brc1ccccc1-c1nnc(SCc2nc3ccccc3s2)o1	6	-1	54*	11	4
O=C(CCl)Nc1sccc1C(=O)c1ccccc1	/	/	61*	43	/
Cc1ccc(C(=O)NC(=S)Nc2cc(-c3nc4ccccc4s3)ccc2C)cc1	0	-7	59*	16	/
Cc1nc(-c2ccc(NC(=O)c3ccc(Br)o3)cc2)cs1	0	7	53*	24	11
CCN(C(=O)COC(=O)CNS(=O)(=O)c1ccc(SC)c([N+](=O)[O-])c1)C1CCCCC1	/	/	-13	-2	/
Cc1ccc(-n2nc3c(=O)n(CC(=O)NCc4ccccc4)nc(C)c3c2C)cc1	-3	-2	-2	-3	8
CC(C)[C@H](NC(=O)OC(C)(C)C)c1nnc(SCC(=O)Nc2ccc(Br)cc2)o1	-4	3	84*	32	4
SMILES	NS3 helicase inh	HSP90 inh	HSF1 activator	HSF1 inhib	Hep lipid drop
CCN(CC)C(=O)C(=O)N/N=C/c1ccc(F)cc1	-1	-2	4	-2	7
CCN(C(=O)CSc1nnc(-c2cccs2)o1)C1CCS(=O)(=O)C1 (stereo not drawn)	-8	-1	-5	-3	6
Cc1cccc(C)c1-n1c(C)cc(/C=C2\NC(=O)NC2=O)c1C	-1	1	-62	-52*	0
CC1=CC(C)[C@H](/C=N/n2c(=O)[nH]c3c([nH]c4ccc(C)cc43)c2=O)C(C)C1 (stereo partly drawn)	25	7	-10	-5	0
CCOc1cc(C(=O)OC(C)C(=O)Nc2ccc(NC(C)=O)cc2)ccc1OCC(=O)N1CCCCC1 (stereo not drawn)	-4	-3	1	-6	9
Cn1c(SCc2ccccc2Cl)nc2ccccc21	-8	0	93*	40	7
Cc1ccc(NC2=C/C(=N\S(=O)(=O)c3cccs3)c3ccccc3C2=O)c(C)c1	-7	26*	-95	-95*	?
CCCCN(C)C(=S)Nc1ccc2nc(N3CCN(CC)CC3)cc(C)c2c1	-17	9	-71	-64*	6
Cc1ccc(-c2csc(NC(=O)c3ccco3)n2)cc1C	-23	-2	62*	8	-30
NC1=NC(=O)C(Cc2ccc(Br)cc2)S1 (stereo not drawn)	0	-2	17	4	4
COc1ccc(NC2=C(Cl)C(=O)N(CCc3ccccc3)C2=O)cc1	-16	1	59*	34	-3
Cc1ccc(Cl)cc1Nc1nc(-c2sc(NC(=O)c3ccco3)nc2C)cs1	-3	10	-5	3	/
CCOc1ccc(-c2ccc(SCC(=O)Nc3nnc(CC)s3)nn2)cc1	-8	-6	/	/	-15
COc1ccc(-c2nnc(-c3cccs3)o2)cc1OC	3	-2	60*	39	0
Nn1c(SCC(=O)N2CCOCC2)nnc1C1CC1	-6	-1	83*	26	24
COC(=O)C1CCN(C(=O)c2sc3nc(-c4ccccc4)cn3c2C)CC1	-1	3	-78	-72*	-23
N#CCC(=O)Nc1ccc(C(=O)OCC(=O)Nc2ccccc2Sc2ccccc2)cc1	2	5	63*	21	7
O=C(NC1CCCC1)c1cc2c(ccc3ccccc32)o1	2	8	22	20	-15
Fc1ccccc1N1CCN(Cc2cc(-c3ccccc3)on2)CC1	-12	2	-80	-75*	/
COc1cc(OC)c(OC)cc1/C=C1\Oc2cc(OCC(=O)N3Cc4ccccc4C[C@H]3C(=O)O)ccc2C1=O	0	-6	-18	-1	-4
COc1ccccc1NC(=O)CSc1nnc(-c2ccncc2)o1	-4	3	-70	-63*	-10
Clc1ccc(OCc2nc(-c3ccncc3)no2)c(Br)c1	0	-1	85*	52	-3
COc1ccc(C)cc1-n1c(=O)c2ccccc2c2ccccc2c1=O	12	2	315*	236	-2
COc1ccc(N(CC(=O)NCCC2=CCCCC2)S(=O)(=O)c2ccccc2)cc1	6	-2	97*	45	1
O=C(CBr)c1ccc([N+](=O)[O-])c(CS(=O)(=O)c2ccc(Cl)cc2)c1	13	8	60*	53	-4
CCc1c(C)nc2ncnn2c1N1CCN(S(=O)(=O)c2ccc(OC)cc2)CC1	-16	-4	5	-2	4
COc1ccc2cc(OCC(=O)NNC(=O)Nc3ccc(C(C)=O)cc3)ccc2c1	-10	1	2	-4	-8
